Results gathered from unrelated publications.
Each line is one published result; the experiments were not run side by side.
Target: Serine/threonine-protein kinase BRSK1 (BRSK1, Homo sapiens, UniProt Q8TDC3)
Sequence (Q8TDC3 1-778, as in one of the studies): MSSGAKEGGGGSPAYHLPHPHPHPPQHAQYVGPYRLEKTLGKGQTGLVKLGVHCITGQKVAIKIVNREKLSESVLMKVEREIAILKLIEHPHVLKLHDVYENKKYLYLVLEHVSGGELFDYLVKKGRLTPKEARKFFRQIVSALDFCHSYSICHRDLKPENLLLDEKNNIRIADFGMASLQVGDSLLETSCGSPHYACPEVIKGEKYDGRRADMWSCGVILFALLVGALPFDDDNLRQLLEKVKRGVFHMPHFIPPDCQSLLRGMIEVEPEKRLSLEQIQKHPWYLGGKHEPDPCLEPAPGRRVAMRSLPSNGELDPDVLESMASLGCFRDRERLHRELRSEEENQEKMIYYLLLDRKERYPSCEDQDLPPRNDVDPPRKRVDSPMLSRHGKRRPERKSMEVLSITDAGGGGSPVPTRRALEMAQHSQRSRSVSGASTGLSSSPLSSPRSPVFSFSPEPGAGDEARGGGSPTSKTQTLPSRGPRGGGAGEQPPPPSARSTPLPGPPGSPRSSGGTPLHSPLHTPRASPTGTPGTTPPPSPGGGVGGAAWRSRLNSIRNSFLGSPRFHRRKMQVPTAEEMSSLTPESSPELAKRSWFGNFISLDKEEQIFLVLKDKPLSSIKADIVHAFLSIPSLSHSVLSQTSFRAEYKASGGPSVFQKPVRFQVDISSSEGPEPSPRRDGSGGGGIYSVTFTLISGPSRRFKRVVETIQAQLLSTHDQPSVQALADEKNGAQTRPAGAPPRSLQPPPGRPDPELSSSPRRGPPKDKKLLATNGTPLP

SMILES	test	setting	endpoint	result
COc1cc2ncnc(Nc3ccc(Oc4ccccc4)c(C)c3C)c2cc1OC	enzyme activity, inhibitor	1 µM	inhibition	0%
CCCS(=O)(=O)Nc1ccc(F)c(C(=O)c2c[nH]c3ncc(-c4ccc(Cl)cc4)cc23)c1F	enzyme activity, inhibitor	1 µM	inhibition	< 10%
COc1cc(Cl)c(C(=O)N[C@@H](CN[C@H]2CC[C@@H](N)CC2)Cc2ccc(C#N)cc2)cc1-c1ccc(CN[C@H](C)c2ccc(C)cc2)o1	enzyme activity, inhibitor	1 µM	remaining activity	100%
CNc1cccc2cc(C(=O)Nc3ccc(C(=O)O)cc3)c(=O)[nH]c12	enzyme activity, inhibitor	10 µM	inhibition	2.7%
Cn1c(=O)n(-c2ccc(C(C)(C)C#N)cc2)c2c3cc(-c4cnc5ccccc5c4)ccc3ncc21	enzyme activity, inhibitor	10 µM	remaining activity	85%
CC1=C(C#N)C(c2ccc3c(c2)c(NC(=O)c2ccccc2C)nn3C)C(C#N)=C(C)N1	cell-free assay, competition with immobilised ligand	1 µM	remaining binding	100%
CNC(=O)c1cc(Oc2ccc(NC(=O)Nc3ccc(Cl)c(C(F)(F)F)c3)cc2)ccn1	enzyme activity, inhibitor	10 µM	inhibition	20%
Cc1cnc(NC2CCOCC2)nc1-n1cnc(C(=O)NC(CN)c2cc(F)cc(Cl)c2)c1 (stereo not drawn)	enzyme activity, inhibitor, radiometric	1 µM	remaining activity	77%
N[C@@H]1CCN(c2nccc(-c3cnn4ncccc34)n2)C1	binding	1 µM	remaining binding	100%
FC(F)(F)Oc1cccc(-c2cnc3ccc(-c4ccncc4)nn23)c1	enzyme activity, inhibitor, radiometric	1 µM	activity vs control	103%
Cc1ccc(Nc2nccc(N(C)c3ccc4c(C)n(C)nc4c3)n2)cc1S(N)(=O)=O	enzyme activity, inhibitor	0.3 µM	inhibition	18%
CC(C)(C)c1nc2c(s1)c1nc(N)ncc1c1ccc(NS(=O)(=O)c3c(F)cccc3F)c(F)c12	enzyme activity, inhibitor, radiometric	1 µM	remaining activity	102%
CC/C(=N\NC(=O)NCc1cccc(O)c1)c1ccc(O)c(C)c1O	enzyme activity, inhibitor	0.1 µM	inhibition	1.7%
CNC(=O)c1ccc(Nc2ncc(C(F)(F)F)c(NCc3nccnc3N(C)S(C)(=O)=O)n2)cc1	cell-free assay, competition with immobilised ligand	0.1 µM	remaining binding	100%
O=C(Nc1cnn(-c2csc(C(=O)NC3COC3)c2)c1)Nc1ccccc1Cl	enzyme activity, inhibitor	5 µM	remaining activity	85.5%
CCCCN(CCCC)C(=O)CN1C[C@@H](c2cc(OC)c3c(c2)OCO3)[C@H](C(=O)O)[C@H]1CC(C)(C)CCC	cell-free assay, competition with immobilised ligand	1 µM	remaining binding	88.9%
CC(C)(O)[C@H]1CC[C@H](Nc2ccc3ncc(-c4cccc(C(F)(F)F)c4)n3n2)CC1	enzyme activity, inhibitor	1 µM	remaining activity	98.1%
O=C(N1CCS(=O)(=O)CC1)N1C[C@H](c2ccc(OC(F)(F)F)cc2)C[C@H](c2nc(C3CC3)no2)C1	cell-free assay, competition with immobilised ligand	1 µM	remaining binding	100%
Nc1nc(Nc2ccc(S(N)(=O)=O)cc2)nn1C(=O)c1c(F)cccc1F	cell-free assay	0.5 µM	remaining signal	49.2%
Cc1cc(C)c(-n2ccn3nc(-c4cccnc4)cc23)cc1NC(=O)c1cc(C#N)cc(S(F)(F)(F)(F)F)c1	cell-free assay, competition with immobilised ligand	0.1 µM	remaining binding	84%
CCN(CC)CCNC(=O)c1c(C)[nH]c(/C=C2\C(=O)Nc3ccc(F)cc32)c1C	enzyme activity, inhibitor	10 µM	inhibition	82%
C[C@H](c1ccc(F)cc1)N(Cc1cccc(C(=O)O)c1)C(=O)c1cnc2ccccc2c1	cell-free assay, competition with immobilised ligand	1 µM	remaining binding	100%
CCCOc1ccc(OC)c(F)c1C(=O)c1ccc(C(=O)N[C@@H]2CNC[C@H]2NC(=O)c2ccc3[nH]ncc3c2)cc1	enzyme activity, inhibitor	10 µM	remaining activity	40%
CCC(=N\O)/C(C)=C/c1ccc(F)cc1	cell-free assay, competition with immobilised ligand	1 µM	remaining binding	100%
COc1cc2ncnc(Nc3ccc(F)c(Cl)c3)c2cc1OCCCN1CCOCC1	cell-free assay	0.5 µM	remaining signal	92.5%
C[C@H](c1ccnc(Nc2nc3ccc(-c4cc(N(C)C)ncn4)cc3[nH]2)c1)N1CCN(C(=O)CC(F)(F)F)CC1	cell-free assay, competition with immobilised ligand	0.1 µM	remaining binding	100%
Nc1ncnc2occ(-c3ccc(NC(=O)Nc4cc(C(F)(F)F)ccc4F)cc3)c12	cell-free assay, inhibitor	20 µM	remaining signal	8.4%
